Assay results taken from ChEMBL document CHEMBL1240360, “TMC278, a next-generation nonnucleoside reverse transcriptase inhibitor (NNRTI), active against wild-type and NNRTI-resistant HIV-1” (Antimicrob Agents Chemother, 2010).

Tests used:
[1] = test system: Human immunodeficiency virus 1; test: Antiviral activity against Human immunodeficiency virus 1 subtype C isolate 93MW959 infected in human PBMC cells by cell based assay; settings: Human immunodeficiency virus 1, subtype C isolate 93MW959, PBMC
[2] = test system: Human immunodeficiency virus 1; test: Antiviral activity against Human immunodeficiency virus 1 group M subtype G assessed as days to viral replication breakthrough at 40 nM by cell based assay; assay type: functional
[3] = test system: Human immunodeficiency virus 1; test: Antiviral activity against Human immunodeficiency virus 1 group M subtype H assessed as days to viral replication breakthrough at 10 nM by cell based assay; assay type: functional
[4] = test system: Human immunodeficiency virus 1; test: Antiviral activity against Human immunodeficiency virus 1 group M subtype AE assessed as days to viral replication breakthrough at 200 nM by cell based assay; assay type: functional
[5] = test system: Human immunodeficiency virus 1; test: Antiviral activity against Human immunodeficiency virus 1 group M subtype AE assessed as days to viral replication breakthrough at 40 nM by cell based assay; assay type: functional
[6] = test system: Human immunodeficiency virus 1; test: Antiviral activity against Human immunodeficiency virus 1 subtype A isolate 92UG037 infected in human PBMC cells by cell based assay; settings: Human immunodeficiency virus 1, subtype A isolate 92UG037, PBMC
[7] = test system: Human immunodeficiency virus 1; test: Antiviral activity against Human immunodeficiency virus 1 subtype D isolate 92UG035 infected in human PBMC cells by cell based assay; settings: Human immunodeficiency virus 1, subtype D 92UG035, PBMC
[8] = test system: Human immunodeficiency virus 1; test: Antiviral activity against Human immunodeficiency virus 1 group M subtype AG assessed as days to viral replication breakthrough at 40 nM by cell based assay; assay type: functional
[9] = test system: Human immunodeficiency virus 1; test: Antiviral activity against Human immunodeficiency virus 1 group M subtype B assessed as days to viral replication breakthrough at 10 nM by cell based assay; assay type: functional
[10] = test system: Human immunodeficiency virus 1; test: Antiviral activity against Human immunodeficiency virus 1 subtype F isolate 93BR029 infected in human PBMC cells by cell based assay; settings: Human immunodeficiency virus 1, subtype F isolate 93BR029, PBMC
[11] = test system: Human immunodeficiency virus 1; test: Antiviral activity against Human immunodeficiency virus 1 subtype B isolate JR-CSF infected in human PBMC cells by cell based assay
[12] = test system: Human immunodeficiency virus 1; test: Antiviral activity against Human immunodeficiency virus 1 subtype A isolate 92RW020 infected in human PBMC cells by cell based assay; settings: Human immunodeficiency virus 1, subtype A isolate 92RW020, PBMC
[13] = test system: Human immunodeficiency virus 1; test: Antiviral activity against Human immunodeficiency virus 1 3B infected in human MT4 cells assessed as reduction in virus induced cytopathicity; assay type: functional, organism-based
Method in brief: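 MT4 cells (1.5 × 10^5/ml) infected with HIV-1 IIIB at MOI 0.01 and added to serially diluted compound. Cultures incubated 5 days at 37°C under 5% CO2. Cell viability, as protection from virus-induced killing, read by MTT tetrazolium colorimetry. EC50 reported as median with first to third quartiles over n experiments.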

[14] = test system: Human immunodeficiency virus 1; test: Antiviral activity against Human immunodeficiency virus 1 subtype O isolate BCF03 infected in human PBMC cells by cell based assay; settings: Human immunodeficiency virus 1, subtype O isolate BCF03, PBMC
[15] = test system: Human immunodeficiency virus 1; test: Antiviral activity against Human immunodeficiency virus 1 subtype B isolate WEJO infected in human PBMC cells by cell based assay
[16] = test system: Human immunodeficiency virus 1; test: Antiviral activity against Human immunodeficiency virus 1 group M subtype C assessed as days to viral replication breakthrough at 10 nM by cell based assay; assay type: functional
[17] = test system: Human immunodeficiency virus 1; test: Antiviral activity against Human immunodeficiency virus 1 subtype B isolate 93BR021 infected in human PBMC cells by cell based assay; settings: Human immunodeficiency virus 1, subtype B isolate 93BR021, PBMC
MT4 = test: Cytotoxicity against human MT4 cells by cell based assay
Method in brief: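 Cytotoxicity in MT4 cells from cell-based assays gave a 50% cytotoxic concentration, reported as a median with first- to third-quartile values over the stated number of experiments.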

[18] = test system: Human immunodeficiency virus 2; test: Antiviral activity against Human immunodeficiency virus 2 ROD infected in human MT4 cells assessed as reduction in virus induced cytopathicity; assay type: functional, organism-based; settings: Human immunodeficiency virus 2, ISOLATE ROD
Method in brief: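 MT4 cells (1.5 × 10^5/ml) infected with HIV (MOI 0.01) were added to serial compound dilutions and incubated 5 days at 37°C in 5% CO2. Protection from virus-induced cell death was read by MTT tetrazolium colorimetry, giving an EC50 in micromolar.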

[19] = test system: Human immunodeficiency virus 1; test: Antiviral activity against Human immunodeficiency virus 1 subtype (H) infected in human MT4 cells assessed as reduction in virus induced cytopathicity; assay type: functional, organism-based
Method in brief: (§1)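 Recombinant viruses were made by recombining patient-derived HIV-1 RT-PR sequences into an RT-PR-deleted HXB2 proviral clone transfected into MT4 cells. Subtype was assigned from PR/RT sequence by Smith-Waterman alignment to HXB2. MT4 cells (1.5 × 10^5/ml) were infected at MOI 0.01 with serially diluted compound for 5 days at 37°C. Viability was read by MTT and EC50 derived.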

[20] = test system: Human immunodeficiency virus 1; test: Antiviral activity against Human immunodeficiency virus 1 subtype C isolate 93IN101 infected in human PBMC cells by cell based assay; settings: Human immunodeficiency virus 1, subtype C isolate 93IN101, PBMC
[21] = test system: Human immunodeficiency virus 1; test: Antiviral activity against Human immunodeficiency virus 1 group M subtype A1 assessed as days to viral replication breakthrough at 200 nM by cell based assay; assay type: functional
[22] = test system: Human immunodeficiency virus 1; test: Antiviral activity against Human immunodeficiency virus 1 subtype C infected in human MT4 cells assessed as reduction in virus induced cytopathicity; assay type: functional, organism-based; method in brief: as §1
[23] = test system: Human immunodeficiency virus 1; test: Antiviral activity against Human immunodeficiency virus 1 group M subtype AG assessed as days f for viral replication at 200 nM by cell based assay; assay type: functional
[24] = test system: Human immunodeficiency virus 1; test: Antiviral activity against Human immunodeficiency virus 1 subtype G isolate RU132 infected in human PBMC cells by cell based assay; settings: Human immunodeficiency virus 1, subtype G isolate RU132, PBMC
[25] = test system: Human immunodeficiency virus 1; test: Antiviral activity against Human immunodeficiency virus 1 subtype G infected in human MT4 cells assessed as reduction in virus induced cytopathicity; assay type: functional, organism-based; method in brief: as §1
[26] = test system: Human immunodeficiency virus 1; test: Antiviral activity against Human immunodeficiency virus 1 group M subtype A1 assessed as days to viral replication breakthrough at 10 nM by cell based assay; assay type: functional
[27] = test system: Human immunodeficiency virus 1; test: Antiviral activity against Human immunodeficiency virus 1 group M subtype F1 assessed as days to viral replication breakthrough at 10 nM by cell based assay; assay type: functional
[28] = test system: Human immunodeficiency virus 1; test: Antiviral activity against Human immunodeficiency virus 1 group M subtype A1 assessed as days to viral replication breakthrough at 40 nM by cell based assay; assay type: functional
[29] = test system: Human immunodeficiency virus 1; test: Antiviral activity against Human immunodeficiency virus 1 subtype E isolate CMU08 infected in human PBMC cells by cell based assay; settings: Human immunodeficiency virus 1, subtype E isolate CMU08, PBMC
[30] = test system: Human immunodeficiency virus 1; test: Antiviral activity against Human immunodeficiency virus 1 subtype F isolate 93BR019 infected in human PBMC cells by cell based assay; settings: Human immunodeficiency virus 1, subtype F isolate 93BR019, PBMC
[31] = test system: Human immunodeficiency virus 1; test: Antiviral activity against Human immunodeficiency virus 1 subtype D isolate 92UG001 infected in human PBMC cells by cell based assay; settings: Human immunodeficiency virus 1, subtype D isolate 92UG001, PBMC
[32] = test system: Human immunodeficiency virus 1; test: Antiviral activity against Human immunodeficiency virus 1 subtype G isolate JV1083 infected in human PBMC cells by cell based assay; settings: Human immunodeficiency virus 1, subtype G isolate JV1083, PBMC

EC50 [1]: 0.11 nM | EC50 [6]: 0.24 nM | EC50 [7]: 0.07 nM | EC50 [10]: 0.19 nM | EC50 [11]: 0.51 nM | EC50 [12]: 0.07 nM | EC50 [13]: 0.73 nM | EC50 [14]: 8.45 nM | EC50 [15]: 0.08 nM | EC50 [17]: 0.23 nM | EC50 [18]: 5220 nM | EC50 [19]: 0.24 nM | EC50 [20]: 0.53 nM | EC50 [22]: 0.3 nM | EC50 [24]: 0.51 nM | EC50 [25]: 0.14 nM | EC50 [29]: 1.01 nM | EC50 [30]: 0.95 nM | EC50 [31]: 0.26 nM | EC50 [32]: 0.26 nM
Structure (SMILES): Cc1cc(/C=C/C#N)cc(C)c1Nc1ccnc(Nc2ccc(C#N)cc2)n1 [RILPIVIRINE]
Activity [2]: > 31 days | Activity [3]: > 31 days | Activity [4]: > 31 days | Activity [5]: > 31 days | Activity [8]: > 31 days | Activity [9]: 7 days | Activity [16]: > 31 days | Activity (MT4): 5.91 µM | Activity [21]: > 31 days | Activity [23]: > 31 days | Activity [26]: 10 days | Activity [27]: > 31 days | Activity [28]: > 31 days
